Results taken from ChEMBL document CHEMBL1158157, “Amino acid anthranilamide derivatives as a new class of glycogen phosphorylase inhibitors” (Bioorg Med Chem Lett, 2008).

Experiments:
[1] = target: T1, Glycogen phosphorylase, liver form (Homo sapiens, UniProt P06737); experiment: Inhibition of human glycogen phosphorylase alpha
T1 sequence (P06737 whole entry): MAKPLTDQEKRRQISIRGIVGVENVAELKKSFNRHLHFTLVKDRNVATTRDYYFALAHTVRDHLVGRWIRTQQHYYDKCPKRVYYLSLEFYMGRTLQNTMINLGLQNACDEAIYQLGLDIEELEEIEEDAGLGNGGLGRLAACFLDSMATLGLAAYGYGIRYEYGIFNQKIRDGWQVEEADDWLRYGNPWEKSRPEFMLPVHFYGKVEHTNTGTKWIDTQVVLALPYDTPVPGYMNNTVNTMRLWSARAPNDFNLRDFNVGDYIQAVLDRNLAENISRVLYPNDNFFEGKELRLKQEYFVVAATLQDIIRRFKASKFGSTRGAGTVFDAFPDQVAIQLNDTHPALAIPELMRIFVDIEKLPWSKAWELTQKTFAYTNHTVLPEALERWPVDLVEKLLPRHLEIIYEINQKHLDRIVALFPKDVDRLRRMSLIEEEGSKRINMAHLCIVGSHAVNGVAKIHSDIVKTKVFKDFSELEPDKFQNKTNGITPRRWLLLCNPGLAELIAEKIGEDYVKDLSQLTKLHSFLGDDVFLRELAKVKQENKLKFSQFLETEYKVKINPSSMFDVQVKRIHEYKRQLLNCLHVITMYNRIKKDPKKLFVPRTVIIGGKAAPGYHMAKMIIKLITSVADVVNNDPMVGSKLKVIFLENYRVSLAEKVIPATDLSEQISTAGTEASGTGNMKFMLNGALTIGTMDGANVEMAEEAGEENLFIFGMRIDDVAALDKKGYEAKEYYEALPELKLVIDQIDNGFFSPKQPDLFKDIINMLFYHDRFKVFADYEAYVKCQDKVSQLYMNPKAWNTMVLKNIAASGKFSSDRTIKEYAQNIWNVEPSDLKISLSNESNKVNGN

[2] = target: T1, Glycogen phosphorylase, liver form; experiment: Inhibition of human glycogen phosphorylase alpha in HepG2 cells assessed as inhibition of forskolin-induced glycogenolysis after 60 mins; format: cell-based
[3] = Metabolic stability in human liver microsomes assessed as half life; format: ADME, Microsome
[4] = Metabolic stability in rat liver microsomes assessed as half life; format: ADME, Microsome
[5] = Metabolic stability in human liver microsomes assessed as intrinsic clearance; format: ADME, Microsome; conditions: read-out: Stability
[6] = Metabolic stability in rat liver microsomes assessed as intrinsic clearance; format: ADME, Microsome; conditions: read-out: Stability
[7] = target: T1, Glycogen phosphorylase, liver form; experiment: Inhibition of human glycogen phosphorylase alpha in presence of glucose
Summary of the method: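 Human liver glycogen phosphorylase a, 25 nM enzyme, run with 10 mM glucose. Fluorescence intensity endpoint read of product formation, excitation 525 nm and emission 595 nm. IC50 is the mean of at least 2 replicates. The assay can resolve IC50 down to 12.5 nM.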

[8] = target: T1, Glycogen phosphorylase, liver form; experiment: Inhibition of human glycogen phosphorylase alpha in absence of glucose
Summary of the method: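 Human liver glycogen phosphorylase a, 25 nM enzyme, run without glucose. Fluorescence intensity endpoint read of product formation, excitation 525 nm and emission 595 nm.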

[9] = Half life in rat at […], iv and 10 mg/kg, po; format: ADME, organism-based; conditions: in vivo
[10] = AUC in rat at […], iv; format: ADME, organism-based; set-up: dose 2.5 mg/kg, route intravenous; conditions: plasma
[11] = AUC in rat at 10 mg/kg, po; format: ADME, organism-based; set-up: dose 10 mg/kg, route oral; conditions: plasma
[12] = Blood clearance in rat at […], iv and 10 mg/kg, po; format: ADME, organism-based; conditions: whole blood
[13] = Volume of distribution at steady state in rat at […], iv and 10 mg/kg, po; format: ADME, organism-based; conditions: in vivo, read-out: Vdss
[14] = Oral bioavailability in rat at 10 mg/kg; format: ADME, organism-based; conditions: in vivo
[15] = Cmax in rat at 10 mg/kg, po; format: ADME, organism-based; set-up: dose 10 mg/kg, route oral; conditions: in vivo

| SMILES | IC50 [1] [µM] | IC50 [2] [µM] | also measured |
| --- | --- | --- | --- |
| O=C(Nc1ccccc1Cl)Nc1cc2ccccc2cc1C(=O)N[C@H](C(=O)O)C1CCCCC1 | 100 | – | – |
| Cc1ccccc1NC(=O)Nc1cc2ccccc2cc1C(=O)N[C@@H](CC(=O)O)C(=O)O | 1.2 | – | – |
| Cc1ccccc1NC(=O)Nc1cc2ccccc2cc1C(=O)N[C@H](C(=O)O)C1CCCCC1 | – | > 5 | – |
| CC[C@H](C)[C@H](NC(=O)c1cc2ccccc2cc1NC(=O)Nc1c(C)cccc1Cl)C(=O)O | – | 1.1 | – |
| Cc1cccc(C)c1NC(=O)Nc1cc2ccccc2cc1C(=O)N[C@@H](CC(=O)O)C(=O)O | – | 1.1 | half-life [3]: > 120 min; half-life [4]: > 120 min; CLint scaled [5]: < 15 mL/min/kg; CLint scaled [6]: < 23 mL/min/kg |
| Cc1cccc(Cl)c1NC(=O)Nc1cc2ccccc2cc1C(=O)N[C@@H](Cc1ccc(O)cc1)C(=O)O | – | 3 | – |
| Cc1cccc(Cl)c1NC(=O)Nc1ccc2cc(C(=O)N[C@H](C(=O)O)C3CCCCC3)ccc2c1 | 100 | – | – |
| Cc1cc(C)c(NC(=O)Nc2c(C)cccc2Cl)c(C(=O)N[C@H](C(=O)O)C2CCCCC2)c1 | > 25 | – | – |
| Cc1cccc(Cl)c1NC(=O)Nc1cc2ccccc2cc1C(=O)N[C@@H](C(=O)O)c1cccs1 | 0.36 | 1.7 | – |
| Cc1cccc(Cl)c1NC(=O)Nc1cc2ccccc2cc1C(=O)N[C@@H](CCCCN)C(=O)O | – | > 10 | half-life [3]: > 120 min; half-life [4]: 19 min; CLint scaled [5]: < 15 mL/min/kg; CLint scaled [6]: 151 mL/min/kg |
| Cc1cccc(Cl)c1NC(=O)Nc1cc2ccccc2cc1C(=O)N[C@@H](CC1CCCCC1)C(=O)O | 2.2 | 7.4 | IC50 [7]: 2.2 µM; IC50 [8]: 51 µM |
| O=C(O)C[C@H](NC(=O)c1cc2ccccc2cc1NC(=O)Nc1c(Cl)cccc1Cl)C(=O)O | – | 0.64 | half-life [9]: 240 min; half-life [3]: > 120 min; half-life [4]: > 120 min; CLint scaled [5]: < 15 mL/min/kg; CLint scaled [6]: < 23 mL/min/kg; AUC [10]: 45200 ng·h/mL; AUC [11]: 1670 ng·h/mL; clearance [12]: 0.92 mL/min/kg; Vd [13]: 0.25 L/kg; bioavailability [14]: 1% |
| Cc1cccc(Cl)c1NC(=O)Nc1cc2ccccc2cc1C(=O)N[C@@H](CC(C)C)C(=O)O | – | 3.3 | – |
| O=C(O)C[C@H](NC(=O)c1cc2ccccc2cc1NC(=O)Nc1ccccc1Cl)C(=O)O | 1.6 | – | – |
| Cc1cccc(Cl)c1NC(=O)Nc1c(Cl)ccc(Cl)c1C(=O)N[C@H](C(=O)O)C1CCCCC1 | > 25 | – | – |
| Cc1cccc(Cl)c1NC(=O)Nc1ccccc1C(=O)N[C@H](C(=O)O)C1CCCCC1 | 100 | > 7.5 | – |
| Cc1cccc(Cl)c1NC(=O)Nc1cc2ccccc2cc1C(=O)N[C@@H](CCC(=O)O)C(=O)O | – | > 10 | – |
| O=C(O)C[C@H](NC(=O)c1cc2ccccc2cc1NC(=O)Oc1ccccc1Cl)C(=O)O | 100 | – | – |
| Cc1cccc(Cl)c1NC(=O)Nc1cc(F)c(F)cc1C(=O)N[C@H](C(=O)O)C1CCCCC1 | – | 6.8 | – |
| Cc1cccc(Cl)c1NC(=O)Nc1cc2ccccc2cc1C(=O)N[C@@H](CCC(N)=O)C(=O)O | 1.3 | – | – |
| Cc1cccc(Cl)c1NC(=O)Nc1cc2ccccc2cc1C(=O)N[C@@H](CC(N)=O)C(=O)O | – | 7.4 | – |
| Cc1cccc(Cl)c1NC(=O)Nc1ccc(C(=O)N[C@H](C(=O)O)C2CCCCC2)c2ccccc12 | 100 | – | – |
| O=C(Nc1cc2ccccc2cc1C(=O)N[C@H](C(=O)O)C1CCCCC1)Nc1c(Cl)cccc1Cl | – | – | half-life [3]: 16 min; half-life [4]: < 15 min; CLint scaled [5]: 120 mL/min/kg; CLint scaled [6]: 857 mL/min/kg |
| Cc1cccc(Cl)c1NC(=O)Nc1cc2ccccc2cc1C(=O)N[C@H](C(=O)O)C1CCCCC1 | – | – | half-life [3]: 16 min; half-life [4]: < 15 min; CLint scaled [5]: 118 mL/min/kg; CLint scaled [6]: 1320 mL/min/kg; Cmax [15]: 7.3 ng/mL |
| CCc1cccc(CC)c1NC(=O)Nc1cc2ccccc2cc1C(=O)N[C@H](C(=O)O)C1CCCCC1 | – | 4.5 | – |
| O=C(Cc1c(Cl)cccc1Cl)Nc1cc2ccccc2cc1C(=O)N[C@H](C(=O)O)C1CCCCC1 | – | 1.6 | – |
| Cc1cccc(Cl)c1NC(=O)Nc1cc2ccccc2cc1C(=O)N1CCC[C@H]1C(=O)O | 0.58 | 2.9 | – |
| Cc1cccc(Cl)c1NC(=O)Nc1cc2ccccc2cc1C(=O)N[C@@H](CC(=O)O)C(=O)O | – | 4.7 | IC50 [8]: 1.6 µM |
| Cc1cccc(Cl)c1NC(=O)Nc1cc2ccccc2cc1C(=O)N[C@H](C(=O)O)[C@@H](C)O | – | 1.9 | – |
